Laboratory results as given in PMC8264940 (ACS Omega, 2021).
Counter-ions that a name gives are not always drawn. Blank lines part the entries; values can stand above or below the compound they belong to.

Experiments:
SD rats = test: Acute toxicological study; type: in vivo, rat
ZDF rats = test: Antidiabetic study, HbA1c in ZDF rats; type: in vivo, rat; details: for HbA1c-lowering / antidiabetic effect (in words): repeated oral dosing BID, ZDF rats aged 11 to 13 weeks
Summary of the method: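 Male ZDF rats, 11 weeks old, allocated by HbA1c, fasting blood glucose and body weight. Test compound or metformin suspended in 5% gum Arabic, given orally twice daily and dosed on the latest body weight for 6 weeks. Body weight and food intake monitored. HbA1c measured by analyser, expressed as change from baseline; mean ± SE, n = 16 or 8; compared with vehicle group.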

[1] = Plasma pharmacokinetic study in SD rats; details: rat, in vivo
Summary of the method: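 Male SD rats, 6–7 weeks old; test compound given as oral suspension by body weight, two animals per compound. Tail-vein blood was collected. Plasma was mixed with 10-fold acetonitrile–methanol (1:1), centrifuged, and the supernatant analysed by LC-ESI-MS/MS (C18 column, ammonium acetate/acetonitrile gradient, negative-ion selected reaction monitoring). Plasma detection limit 0.01 μg/mL.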

[2] = system: NaCT-expressing CHO cells; test: TCA cycle activation assay; type: cell-based
Summary of the method: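 Stably transfected CHO-K1 cells express NaCT (pME18S, then pcDNA3.1(+) vectors); control CHO cells carry vector without the NaCT gene. Cells take up [1,5-14C]citric acid. TCA cycle activation is read as the reduction in residual intracellular radioactivity as the citrate is metabolised. Run with and without antimycin A (complex III inhibitor).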

Tissue distribution = type: in vivo, rat; details: 2 h after 10 mg/kg p.o., SD rats, mean of 2 animals; detection limit 0.04 μg/g
Summary of the method: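 Male SD rats, 6–7 weeks old, given test compound as oral suspension, two animals per compound; values are means of 2. Liver and brain homogenates and plasma were mixed with 10-fold acetonitrile–methanol (1:1), centrifuged, and supernatants analysed by LC-ESI-MS/MS in negative-ion SRM mode. Detection limits 0.01 μg/mL (plasma) and 0.04 μg/g (liver, brain).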

HepG2 cells = test: Oxygen consumption rate; type: cell-based, human; details: in the presence of oligomycin, P < 0.01 vs DMSO

Compound: N#Cc1[nH]nnc1-c1cccc(OCc2cc(C(F)(F)F)ccc2C(F)(F)F)c1 [Compound 3a, 5-{3-[2,5-Bis(trifluoromethyl)benzyloxy]phenyl}-3H-[1,2,3]triazole-4-carbonitrile]
Deaths (SD rats; 300 mg/kg single dose, after hyperthermia and hyperglycemia): one of three

Compound: N#Cc1[nH]nnc1-c1cccc(-c2cc(F)cc(C(F)(F)F)c2)c1 [Compound 3b, 5-(3′-Fluoro-5′-trifluoromethyl-[1,1-biphenyl]-3-yl)-3H-[1,2,3]triazole-4-carbonitrile]
Doses elevating rectal temperature (SD rats; single dose, SD rats, 8 h after dosing): no elevation of rectal temperature was observed
HbA1c-lowering / antidiabetic effect (in words) (ZDF rats): remarkable antidiabetic effect

Compound: N#Cc1[nH]nnc1-c1cc(Cl)cc(/C=C/c2cccc(C(F)(F)F)c2)c1 [Compound 3c, (E)-5-(3-Chloro-5-(3-(trifluoromethyl)styryl)phenyl)-3H-1,2,3-triazole-4-carbonitrile]
HbA1c-lowering / antidiabetic effect (in words) (ZDF rats): significant HbA1c lowering effect
Metabolite finding in PK study [1]: a metabolite implying the possibility of future adverse effects was found
In vitro activity relative to compound 1 ([2]; EC50 of the TCA activation): one-third

Brain distribution, concentration (Tissue distribution): indetectable
Compound: N#Cc1[nH]nnc1-c1csc(-c2ccc(Cl)cc2)n1 [Compound 3d, 5-[2-(4-Chlorophenyl)-thiazol-4-yl]-3H-[1,2,3]triazole-4-carbonitrile]
HbA1c-lowering / antidiabetic effect (in words) (ZDF rats): prominent

Compound: Cc1sc(-c2ccc(C(F)(F)F)cc2)nc1-c1nn(C)nc1C#N [Compound 4, 2-Methyl-5-{5-methyl-2-[4-(trifluoromethyl)phenyl]thiazol-4-yl}-2H-1,2,3-triazole-4-carbonitrile]
Activation of the TCA cycle (in words) [2]: did not occur

Compound: O=[N+]([O-])c1ccc(O)c([N+](=O)[O-])c1 [DNP, 2,4-dinitrophenol]
Concentration significantly increasing OCR (HepG2 cells): 40 µM

Compound: N#CC(C#N)=NNc1ccc(OC(F)(F)F)cc1 [FCCP, Carbonyl cyanide p-trifluoromethoxyphenylhydrazone]
Concentration significantly increasing OCR (HepG2 cells): 0.25 µM

Compound: CN(C)C(=N)N=C(N)N [metformin, 1,1-Dimethyl biguanide (metformin) hydrochloride, reference compound]
Effect on HbA1c, monotherapy (in words) (ZDF rats; 100 mg/kg/day alone, 6-week, ZDF rats): no effect

Compound: N[C@@H](CC(=O)N1CCn2c(nnc2C(F)(F)F)C1)Cc1cc(F)c(F)cc1F [sitagliptin, Sitagliptin phosphate hydrate, reference compound]
Reduction of HbA1c change from the vehicle value (ZDF rats; monotherapy 10 mg/kg/day, 6-week, vehicle 2.97% points): 11.4%
